Results from different studies.
Lines come from different studies, so protocols differ.
Target: Mitogen-activated protein kinase kinase kinase 19 (MAP3K19, Homo sapiens, UniProt Q56UN5)
Sequence (Q56UN5 1-1328, as in one of the studies): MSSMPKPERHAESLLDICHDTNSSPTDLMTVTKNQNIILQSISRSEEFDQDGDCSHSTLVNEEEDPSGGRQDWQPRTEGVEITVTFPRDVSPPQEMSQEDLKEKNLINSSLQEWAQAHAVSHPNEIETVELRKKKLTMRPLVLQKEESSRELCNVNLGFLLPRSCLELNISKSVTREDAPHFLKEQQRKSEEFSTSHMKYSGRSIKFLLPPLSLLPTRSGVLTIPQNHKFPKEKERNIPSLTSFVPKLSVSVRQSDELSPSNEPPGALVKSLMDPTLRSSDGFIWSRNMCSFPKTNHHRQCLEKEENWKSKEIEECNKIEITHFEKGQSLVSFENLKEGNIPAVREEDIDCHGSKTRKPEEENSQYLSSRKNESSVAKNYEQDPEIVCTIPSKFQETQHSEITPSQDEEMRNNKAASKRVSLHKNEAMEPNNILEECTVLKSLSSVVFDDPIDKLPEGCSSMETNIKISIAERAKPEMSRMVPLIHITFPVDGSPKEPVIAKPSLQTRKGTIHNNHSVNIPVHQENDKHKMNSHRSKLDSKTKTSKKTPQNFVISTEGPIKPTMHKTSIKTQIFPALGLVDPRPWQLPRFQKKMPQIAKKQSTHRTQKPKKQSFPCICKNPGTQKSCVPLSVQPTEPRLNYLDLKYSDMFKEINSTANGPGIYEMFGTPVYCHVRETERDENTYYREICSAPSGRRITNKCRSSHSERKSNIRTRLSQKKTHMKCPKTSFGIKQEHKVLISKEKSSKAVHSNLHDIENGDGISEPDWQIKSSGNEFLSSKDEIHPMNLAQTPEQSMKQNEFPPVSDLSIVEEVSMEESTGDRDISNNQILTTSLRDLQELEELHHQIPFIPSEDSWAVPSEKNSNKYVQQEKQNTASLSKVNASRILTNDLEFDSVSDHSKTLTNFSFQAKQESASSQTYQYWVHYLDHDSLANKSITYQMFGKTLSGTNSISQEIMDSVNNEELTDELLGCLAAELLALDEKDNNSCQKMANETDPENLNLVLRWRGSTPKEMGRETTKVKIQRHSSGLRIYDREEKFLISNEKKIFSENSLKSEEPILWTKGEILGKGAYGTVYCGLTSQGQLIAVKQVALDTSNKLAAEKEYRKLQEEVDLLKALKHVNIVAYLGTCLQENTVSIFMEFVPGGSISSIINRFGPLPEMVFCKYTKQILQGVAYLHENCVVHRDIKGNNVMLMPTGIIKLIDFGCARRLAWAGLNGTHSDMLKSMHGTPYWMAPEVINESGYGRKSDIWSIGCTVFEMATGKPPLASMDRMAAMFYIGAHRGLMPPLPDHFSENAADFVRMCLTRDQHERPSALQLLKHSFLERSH

| Compound | effect on | technique | concentration | remaining binding [%] |
| --- | --- | --- | --- | --- |
| Cc1cnc(Nc2ccc(C(=O)N3CCC(N4CCCC4)CC3)cc2)nc1-c1cc2ccccc2s1 | binding | competition with immobilised ligand | 1 µM | 0 |
| C[C@@H](c1ccc(-n2cnc3c(N)ncnc32)cc1)N1CCc2nn(C)c(Cc3ccccc3)c2C1=O | binding | competition with immobilised ligand | 0.1 µM | 47 |
| Cc1cc(C)c(-n2ccn3nc(-c4cccnc4)cc23)cc1NC(=O)c1cc(C#N)cc(S(F)(F)(F)(F)F)c1 | cell-free assay | competition with immobilised ligand | 0.1 µM | 99.5 |
| N[C@H]1CCN(c2nccc(-c3cnn4ncccc34)n2)C1 | binding |  | 1 µM | 79 |
| CNCc1ccccc1-c1csc([C@H](C)Nc2nc(C)nc3cc(OC)c(OC)cc23)c1 | cell-free assay | competition with immobilised ligand | 1 µM | 78 |
| C=CC(=O)N1CCC(C(=O)NCC(=O)N2CCN(c3nc(-c4cnc(N)nc4C(F)F)nc(N4CCOCC4)n3)CC2)CC1 | binding | competition with immobilised ligand | 1 µM | 42 |
| CN(C)c1ncc(F)c(-c2cnn3ncccc23)n1 | binding |  | 1 µM | 69 |
| CNC(=O)[C@@H]1CC[C@@H](n2c(-c3ccc4cnccc4c3)nc3ccc(C(=O)NCc4cccc(C(N)=O)c4)cc32)C1 | binding | competition with immobilised ligand | 1 µM | 100 |
| c1cncc(-c2cccc(Nc3nccc(NC4CCCCC4)n3)c2)c1 | binding | competition with immobilised ligand | 10 µM | 18 |
| CC(=O)C1=C(C)N(c2cccc(C(F)(F)F)c2)C(=O)N[C@@H]1c1ccc(C#N)nc1 | cell-free assay | competition with immobilised ligand | 1 µM | 93 |
| CN(C)c1nccc(-c2cnc3ncccn23)n1 | binding |  | 1 µM | 79 |
| O=C(Nc1c[nH]nc1C(=O)NC1CCNCC1)c1cc(F)cc(F)c1 | binding | competition with immobilised ligand | 1 µM | 100 |
| Nc1ncc2c(n1)-c1c([nH]c3ccc(C#CC4CC4)cc13)CCCC2 | binding | competition with immobilised ligand | 1 µM | 64 |
| CCCOc1ccc([C@@H]2[C@@H](C(=O)O)[C@H](c3ccc4c(c3)OCO4)CN2CC(=O)Nc2c(CC)cccc2CC)cc1 | cell-free assay | competition with immobilised ligand | 1 µM | 93 |
| O=C(c1ccc(Nc2ncc(Cl)c(-c3ccc(Cl)s3)n2)cc1)N1CCC(N2CCCC2)CC1 | binding | competition with immobilised ligand | 1 µM | 0 |
| C[C@@H]1CCN(c2nccc(-c3cnn4ncccc34)n2)C1 | binding |  | 1 µM | 79 |
| O=C(c1ccc(Nc2nccc(-c3cc4ccccc4s3)n2)cc1)N1CCC(N2CCCC2)CC1 | binding | competition with immobilised ligand | 1 µM | 0 |
| COc1ccc2c(c1)O[C@@H](c1ccc(OC)c(OC)c1)C[C@H]2NC(=O)C1(c2ccc3c(c2)OC(F)(F)O3)CC1 | cell-free assay | competition with immobilised ligand | 1 µM | 83 |
| CN(CCCC(F)(F)F)c1nccc(-c2cnn3ncccc23)n1 | binding |  | 1 µM | 95 |
| Cc1nc(N2CC[C@@H](O)C2)ncc1-c1cc(C(F)(F)F)cc2[nH]ncc12 | binding | competition with immobilised ligand | 1 µM | 67 |
| CN(c1nccc(-c2cnn3ncccc23)n1)C1CC1 | binding |  | 1 µM | 99 |
